Measurements taken from ChEMBL document CHEMBL1671655, “Anidulafungin is fungicidal and exerts a variety of postantifungal effects against Candida albicans, C. glabrata, C. parapsilosis, and C. krusei isolates” (2009).
Values after ≈ are worked out from the molar mass of the structure shown. Active and inactive are the calls of the source. No cut-off for these calls is given here. Starred links: 1 amine or outer side, 2 acyl side, 3 side chain; linkers in the order of their positions; H or OH if unused. Positions of bridges follow the written chain, without caps; N, C: chain ends. Non-standard residues stand in square brackets, D forms with d. Residues, ends and D or L forms follow the SMILES beside them. *: point of attachment. pTerphenylCO(4''-OnC5H11) = CCCCCOc1ccc(-c2ccc(-c3ccc(C(=O)*)cc3)cc2)cc1; Orn(4R-OH,5R-OH) = O=C([C@H](C[C@@H](O)[C@@H](O)N[*:3])N[*:1])[*:2]; hTyr(3S-OH,4S-OH) = N[C@H](C(=O)O)[C@H](O)[C@@H](O)c1ccc(O)cc1; Pro(3S-OH,4S-Me) = C[C@H]1CN[C@H](C(=O)O)[C@H]1O; Hyp = O=C(O)[C@@H]1C[C@@H](O)CN1

Legend:
Candida parapsilosis [1] = test: Fungicidal activity against Candida parapsilosis isolate A assessed as log reduction in bacterial count at 16 times MIC after 48 hrs by time-kill analysis; type: functional; conditions: Lodderomyces parapsilosis
In short: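 Isolates subcultured twice on SDA, then suspended to 0.5 McFarland and diluted into RPMI 1640 (MOPS, pH 7.0) with or without anidulafungin, giving about 1 x 10^5 to 5 x 10^5 CFU/ml. Tubes were shaken at 35°C. Samples were taken at 0, 2, 4, 8, 12, 24 and 48 h, serially diluted 10-fold, plated on SDA, and CFU counted after 48 h at 35°C. Each isolate was run twice; mean values.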

Pichia kudriavzevii [2] = test: Fungicidal activity against Candida krusei isolate 1 assessed as log reduction in bacterial count at 16 times MIC after 48 hrs by time-kill analysis; type: functional; conditions: isolate 1, 48 h
In short: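 Isolates subcultured twice on SDA, suspended to 0.5 McFarland, giving ~1 x 10^5 to 5 x 10^5 CFU/ml in MOPS-buffered RPMI 1640 (pH 7.0) with or without drug at multiples of MIC (MIC by CLSI M27-A3). Tubes shaken at 35°C with continuous drug. Sampled at 0–48 h, diluted 10-fold and plated on SDA; CFU counted after 48 h at 35°C. Run twice per isolate; means.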

Candida parapsilosis [3] = test: Fungicidal activity against Candida parapsilosis isolate A assessed as log reduction in bacterial count at MIC after drug exposure for 1 hr followed by washout measured after 48 hrs in the absence of drug by PAFE study; type: functional; conditions: Lodderomyces parapsilosis
In short: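 Inoculum about 1 x 10^5 to 5 x 10^5 CFU/ml in RPMI 1640 (MOPS, pH 7.0) with drug, shaken at 35°C for 1 h. Cells were then washed and centrifuged at 1,400 x g for 10 min (3 cycles) and resuspended in warm drug-free RPMI. Samples plated on SDA at 0, 2, 4, 8, 12, 24 and 48 h; CFU counted after 48 h at 35°C. Run twice per isolate; means.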

Nakaseomyces glabratus [4] = test: Fungicidal activity against Candida glabrata isolate 2 assessed as log reduction in bacterial count at 16 times MIC after drug exposure for 1 hr followed by washout measured after 48 hrs in the absence of drug by PAFE study; type: functional
In short: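 Starting inoculum ~1 x 10^5 to 5 x 10^5 CFU/ml in MOPS-buffered RPMI 1640 (pH 7.0) with drug at multiples of the CLSI M27-A3 MIC. After 1 h at 35°C, cells washed and centrifuged three times at 1,400 x g for 10 min, then resuspended in warm drug-free RPMI. Shaken at 35°C and plated on SDA at 0–48 h; CFU counted after 48 h. Run twice per isolate; means.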

Candida parapsilosis [5] = test: Antifungal activity against Candida parapsilosis isolate A assessed as time period for bacterial growth inhibition at 4 times MIC after 1 hr drug exposure; type: functional
In short: (§1)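 Inoculum of about 1 x 10^5 to 5 x 10^5 CFU/ml in MOPS-buffered RPMI (pH 7.0), shaken at 35°C and exposed to drug for 1 h. Cells then washed and centrifuged three times and resuspended in drug-free warm RPMI. Samples plated on SDA at 0, 2, 4, 8, 12, 24 and 48 h, with CFU counted after 48 h at 35°C. Run twice per isolate; values are means.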

Candida parapsilosis [6] = test: Antifungal activity against Candida parapsilosis by NCCLS M27A broth microdilution method; type: functional; conditions: Lodderomyces parapsilosis
Candida parapsilosis [7] = test: Antifungal activity against Candida parapsilosis isolate 1 by CLSI M27-A3 broth microdilution method; type: functional; conditions: Lodderomyces parapsilosis
In short: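 CLSI M27-A3 broth microdilution in RPMI 1640 buffered to pH 7.0 with MOPS. Starting inoculum 0.5 x 10^3 to 2.5 x 10^3 cells/ml, incubated at 35°C. MIC read as the lowest concentration giving >50% growth reduction versus control. Each isolate tested on at least three occasions.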

Candida albicans [8] = test: Antifungal activity against Candida albicans assessed as time period for bacterial regrowth inhibition after 1 hr drug exposure; type: functional
Candida parapsilosis [9] = test: Antifungal activity against Candida parapsilosis isolate 1 assessed as time period for bacterial growth inhibition at 16 times MIC after 1 hr drug exposure; type: functional; in short: as §1
Pichia kudriavzevii [10] = test: Antifungal activity against Candida krusei isolate ATCC 6258 assessed as time period for bacterial growth inhibition at 16 times MIC after 1 hr drug exposure; type: functional; in short: as §1
Candida albicans [11] = test: Increase in susceptibility to SDS in Candida albicans isolate 1 assessed as cell wall damage at MIC after 1 hr relative to control; type: functional, organism-based
In short: (§2)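 Cells recovered 8 h after a 1-h drug exposure were grown in YPD with 1% glucose to exponential phase and adjusted to OD599 0.1. Undiluted culture and 10-fold serial dilutions were spotted onto YPD plates containing SDS (0.01 to 0.04%), then incubated 72 h at 30°C. Growth compared with unexposed control cells; triplicate.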

Nakaseomyces glabratus [12] = test: Increase in susceptibility to SDS in Candida glabrata isolate 3 assessed as cell wall damage at MIC after 1 hr relative to control; type: functional, organism-based; in short: as §2
Pichia kudriavzevii [13] = test: Increase in susceptibility to SDS in Candida krusei isolate ATCC 6258 assessed as cell wall damage at MIC after 1 hr relative to control; type: functional, organism-based; in short: as §2
Candida albicans [14] = test: Increase in susceptibility to SDS in Candida albicans isolate 1 assessed as cell wall damage at 16 times MIC after 1 hr relative to control; type: functional, organism-based; in short: as §2
Candida parapsilosis [15] = test: Increase in susceptibility to calcofluor white in Candida parapsilosis isolate A assessed as cell wall damage at 4 times MIC after 1 hr relative to control; type: functional, organism-based
In short: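 Candida given a 1-h anidulafungin pulse in MOPS-buffered RPMI 1640 (pH 7.0) at 35°C, washed three times by centrifugation, and regrown drug-free. Cells collected 8 h later, grown in YPD with 1% glucose to exponential phase, and set to OD599 0.1. Undiluted culture and 10-fold dilutions (4 µl) spotted on YPD plates with calcofluor white, then 30°C for 72 h. Triplicate; compared with no-drug cells.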

Nakaseomyces glabratus [16] = test: Increase in susceptibility to calcofluor white in Candida glabrata isolate 1 assessed as cell wall damage at 16 times MIC after 1 hr relative to control; type: functional, organism-based
In short: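 Cells recovered 8 h after a 1-h drug exposure were grown to exponential phase in YPD with 1% glucose and adjusted to OD599 0.1. Undiluted and 10-fold serially diluted cultures were spotted onto YPD plates containing calcofluor white, then incubated at 30°C for 72 h. Growth compared with no-drug control cells; triplicate.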

Nakaseomyces glabratus [17] = test: Antifungal activity against Candida glabrata isolate 1 assessed as cell wall damage at MIC by Transmission electron microscopy; type: functional, organism-based
In short: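 Cells recovered 8 h after a 1-h drug exposure were grown on SDA for 24 h at 35°C. Colonies fixed at 4°C in 0.1 M cacodylate (pH 7.2) with 2% glutaraldehyde and 2% paraformaldehyde, ethanol-dehydrated and embedded in Lowicryl K4M. Thin sections examined by transmission EM.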

Nakaseomyces glabratus [18] = test: Inhibition of Candida glabrata isolate 1 adherence to human buccal epithelial cells at 4 times MIC after 1 hr by adherence assay relative to control; type: functional, Epithelial cell
In short: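 Candida collected 8 h after a 1-h 4x MIC pulse and washout were grown on SDA for 24 h at 35°C. Buccal epithelial cells were pooled from three donors and washed in PBS. Cells (1 x 10^5/ml) were mixed 1:1 by volume with Candida (1 x 10^6/ml) and shaken 1 h at 37°C. Mixtures were filtered, washed, and Gram-stained, and Candida were counted per 100 epithelial cells. Run in duplicate on ≥2 occasions; Student's t test against unexposed controls.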

CCCCCOc1ccc(-c2ccc(-c3ccc(C(=O)N[C@H]4C[C@@H](O)[C@@H](O)NC(=O)[C@@H]5[C@@H](O)[C@@H](C)CN5C(=O)[C@H]([C@@H](C)O)NC(=O)[C@H]([C@H](O)[C@@H](O)c5ccc(O)cc5)NC(=O)[C@@H]5C[C@@H](O)CN5C(=O)[C@H]([C@@H](C)O)NC4=O)cc3)cc2)cc1 [ANIDULAFUNGIN] ({pTerphenylCO(4''-OnC5H11)}-[Orn(4R-OH,5R-OH)]T[Hyp][hTyr(3S-OH,4S-OH)]T[Pro(3S-OH,4S-Me)]; lactam 1-C)
log reduction (Candida parapsilosis [1]): 3.42 log CFU/ml
log reduction (Pichia kudriavzevii [2]): 3 log CFU/ml
log reduction (Candida parapsilosis [3]): 1.41
log reduction (Nakaseomyces glabratus [4]): 2.92
Time (Candida parapsilosis [5]): 8 h
MIC90 (Candida parapsilosis [6]): 2 µg/mL (≈ 1.75 µM)
MIC (Candida parapsilosis [7]): 2 µg/mL (≈ 1.75 µM)
Time (Candida albicans [8]): >=12 hr
Time (Candida parapsilosis [9]): 8 h
Time (Pichia kudriavzevii [10]): 8 h
Activity (Candida albicans [11]): Active
Activity (Nakaseomyces glabratus [12]): Active
Activity (Pichia kudriavzevii [13]): Active
Activity (Candida albicans [14]): Active
Activity (Candida parapsilosis [15]): Active
Activity (Nakaseomyces glabratus [16]): Active
Activity (Nakaseomyces glabratus [17]): Active
inhibition (INH) (Nakaseomyces glabratus [18]): 62%
